ChEMBL document CHEMBL4118199 (J Med Chem, 2018)

What was measured:
[1] = target: T1, Proteasome subunit beta type-10 (Homo sapiens, UniProt P40306); assay: Inhibition of human 20S immunoproteasome beta-2 using Bz-VGR-AMC as substrate after 60 mins by fluorescence assay
T1 sequence (P40306 whole entry): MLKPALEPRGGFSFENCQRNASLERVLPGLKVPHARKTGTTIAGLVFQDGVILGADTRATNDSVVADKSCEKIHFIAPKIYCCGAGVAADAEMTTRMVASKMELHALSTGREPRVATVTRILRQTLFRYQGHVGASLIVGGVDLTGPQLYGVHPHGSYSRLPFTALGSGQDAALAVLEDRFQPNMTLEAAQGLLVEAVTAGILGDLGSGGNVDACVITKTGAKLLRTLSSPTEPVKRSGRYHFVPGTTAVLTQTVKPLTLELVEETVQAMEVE
Method in brief: (§1)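 Purified 20S proteasome (final 2.5 nM) in kit assay buffer. Inhibitors preincubated 60 min at ambient temperature with shaking, final concentrations 0.1 nM–400 µM. Fluorogenic substrate at final 100 µM. Fluorescence (ex 360 nm, em 460 nm) read kinetically for 2 h at 25 °C. Duplicates, three repetitions. IC50 obtained from a Hill-equation fit of % residual activity against log concentration.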

[2] = Stability in pH 6.5 PBS buffer at 1 mM after 12 hrs by HPLC analysis; format: physicochemical; conditions: read-out: Stability
Method in brief: (§2)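 Compound in DMSO added to 1x PBS adjusted with HCl/NaOH to pH 6.5, 7.4 or 8.0, giving about 1 mM final. Sulfonyl fluoride hydrolysis followed by analytical HPLC over 12 h. Peak measured right after buffer addition set as 0 h reference. Reported as residual % of intact R-SO2F.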

[3] = target: T2, Proteasome subunit beta type-8 (Homo sapiens, UniProt P28062); assay: Inhibition of human 20S immunoproteasome beta-5 using Suc-LLVY-AMC as substrate after 60 mins by fluorescence assay; method in brief: as §1
T2 sequence (P28062 whole entry): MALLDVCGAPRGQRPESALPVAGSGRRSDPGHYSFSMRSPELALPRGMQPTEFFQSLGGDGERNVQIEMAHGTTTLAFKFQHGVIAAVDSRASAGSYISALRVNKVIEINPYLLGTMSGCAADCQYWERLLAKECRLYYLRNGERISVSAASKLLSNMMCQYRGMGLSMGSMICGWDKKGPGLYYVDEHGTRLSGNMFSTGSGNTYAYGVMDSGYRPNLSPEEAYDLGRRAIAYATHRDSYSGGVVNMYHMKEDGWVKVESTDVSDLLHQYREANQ

[4] = species on record: Homo sapiens; assay: Selectivity ratio of IC50 for human 20S constitutive proteasome beta-5 to IC50 for human 20S constitutive proteasome beta-2
[5] = target: T3, Proteasome Macropain subunit MB1 (Homo sapiens, UniProt P28074); assay: Inhibition of human 20S constitutive proteasome beta-5 using Suc-LLVY-AMC as substrate after 60 mins by fluorescence assay
T3 sequence (P28074 whole entry): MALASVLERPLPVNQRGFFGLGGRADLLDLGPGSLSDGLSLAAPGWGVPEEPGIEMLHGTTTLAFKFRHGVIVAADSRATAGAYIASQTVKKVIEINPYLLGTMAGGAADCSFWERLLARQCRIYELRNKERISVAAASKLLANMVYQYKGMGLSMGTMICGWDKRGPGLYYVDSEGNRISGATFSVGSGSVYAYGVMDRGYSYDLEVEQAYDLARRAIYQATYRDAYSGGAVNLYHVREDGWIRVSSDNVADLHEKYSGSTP
Method in brief: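 Inhibitors preincubated 60 min at ambient temperature with shaking, final concentrations 0.1 nM–400 µM. Fluorogenic substrate at final 100 µM. Duplicates, three repetitions. IC50 obtained from a Hill-equation fit of % residual activity against log concentration.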

[6] = Stability in pH 8 PBS buffer at 1 mM after 2 hrs by HPLC analysis; format: physicochemical; conditions: read-out: Stability; method in brief: as §2
[7] = Stability in pH 7.4 PBS buffer at 1 mM after 6 hrs by HPLC analysis; format: physicochemical; conditions: read-out: Stability; method in brief: as §2
[8] = Stability in pH 7.4 PBS buffer at 1 mM after 1 hr by HPLC analysis; format: physicochemical; conditions: read-out: Stability; method in brief: as §2
[9] = species on record: Homo sapiens; assay: Selectivity ratio of IC50 for human 20S immunoproteasome beta-5 to IC50 for human 20S immunoproteasome beta-2

| SMILES | IC50 [1] [µM] | remaining at 12 h, 1000 µM [2] [%] | IC50 [3] [µM] | Ratio IC50 [4] | IC50 [5] [µM] | remaining at 2 h, 1000 µM [6] [%] | remaining at 6 h, 1000 µM [7] [%] | remaining at 1 h, 1000 µM [8] [%] | Ratio IC50 [9] |
| --- | --- | --- | --- | --- | --- | --- | --- | --- | --- |
| CC(C)C[C@H](NC(=O)[C@H](CC(C)C)NC(=O)[C@@H](N)Cc1ccccc1)C(=O)N[C@@H](CCCCN)CS(=O)(=O)F | 0.3 | 75 | > 100 | > 1000 | > 100 | 50 | ≥ 50 | 90 | > 1000 |
| CC(C)C[C@H](NC(=O)[C@H](CC(C)C)NC(=O)[C@H](Cc1ccccc1)NC(=O)OC(C)(C)C)C(=O)N[C@@H](CCCNC(=N)N)CS(=O)(=O)F |  | 75 |  | 40 | 27.8 | 50 | ≥ 50 | 90 |  |
| CC(=O)N[C@@H](Cc1ccccc1)C(=O)N[C@@H](CC(C)C)C(=O)N[C@@H](CC(C)C)C(=O)N[C@@H](CCCCN)CS(=O)(=O)F |  | 75 |  | 300 | > 100 | 50 | ≥ 50 | 90 |  |
| CC(C)C[C@H](NC(=O)[C@H](CC(C)C)NC(=O)[C@@H](N)Cc1ccccc1)C(=O)N[C@@H](CCCNC(=N)N)CS(=O)(=O)F | 0.21 | 75 | > 100 | 560 | 140 | 50 | ≥ 50 | 90 | > 1000 |
| CC(=O)N[C@@H](Cc1ccccc1)C(=O)N[C@@H](CC(C)C)C(=O)N[C@@H](CC(C)C)C(=O)N[C@@H](CCCNC(=N)N)CS(=O)(=O)F |  | 75 |  | 70 | 69 | 50 | ≥ 50 | 90 |  |
| CC(=O)N[C@@H](Cc1ccccc1)C(=O)N[C@@H](CC(C)C)C(=O)N[C@@H](CC(C)C)C(=O)N[C@@H](Cc1ccc(N)cc1)CS(=O)(=O)F |  | 75 |  | 0.1 | 0.21 | 50 | ≥ 50 | 90 |  |
| CC(C)C[C@H](NC(=O)[C@H](CC(C)C)NC(=O)[C@@H](N)Cc1ccccc1)C(=O)N[C@@H](Cc1ccc(N)cc1)CS(=O)(=O)F | 0.2 | 75 | 0.45 | 4.3 | 0.95 | 50 | ≥ 50 | 90 | 2.3 |
| CC(C)C[C@H](NC(=O)[C@H](Cc1ccccc1)N=[N+]=[N-])C(=O)N[C@@H](CC(C)C)C(=O)N[C@@H](Cc1ccc(N)cc1)CS(=O)(=O)F |  | 75 |  |  |  | 50 | ≥ 50 | 90 |  |
| CC(=O)N[C@@H](Cc1ccccc1)C(=O)N[C@@H](CC(C)C)C(=O)N[C@@H](CC(C)C)C(=O)N[C@@H](Cc1ccc(CN)cc1)CS(=O)(=O)F | 0.395 | 75 | 17.2 | 150 | 18 | 50 | ≥ 50 | 90 | 44 |
| CC(C)C[C@H](NC(=O)[C@H](Cc1ccccc1)N=[N+]=[N-])C(=O)N[C@@H](CC(C)C)C(=O)N[C@H](/C=C/S(C)(=O)=O)Cc1ccc(CN)cc1 | 0.0275 |  | 1.8 |  |  |  |  |  |  |
| CC(C)C[C@H](NC(=O)[C@H](Cc1ccccc1)N=[N+]=[N-])C(=O)N[C@@H](CC(C)C)C(=O)N[C@@H](CCCNC(=N)N)CS(=O)(=O)F |  | 75 |  | 110 | 39 | 50 | ≥ 50 | 90 |  |
| CC(C)C[C@H](NC(=O)[C@H](Cc1ccccc1)N=[N+]=[N-])C(=O)N[C@@H](CC(C)C)C(=O)N[C@@H](Cc1ccc(CN)cc1)CS(=O)(=O)F | 0.13 | 75 | 3.1 | 66 | 8.9 | 50 | ≥ 50 | 90 | 24 |
| CC(C)C[C@H](NC(=O)OCc1ccccc1)C(=O)N[C@@H](CC(C)C)C(=O)N[C@@H](CC(C)C)C(=O)N[C@@H](CCCNC(=N)N)CS(=O)(=O)F | 1.11 | 75 | 14 | 50 | 10 | 50 | ≥ 50 | 90 | 13 |
| CC(C)C[C@H](NC(=O)[C@H](Cc1ccccc1)N=[N+]=[N-])C(=O)N[C@@H](CC(C)C)C(=O)N[C@@H](CCCCN)CS(=O)(=O)F |  | 75 |  | 96 | 67 | 50 | ≥ 50 | 90 |  |
| CC(C)C[C@H](NC(=O)[C@H](CC(C)C)NC(=O)[C@@H](N)Cc1ccccc1)C(=O)N[C@@H](Cc1ccc(CN)cc1)CS(=O)(=O)F | 0.36 | 75 | 137 | 900 | 125 | 50 | ≥ 50 | 90 | 380 |
| CC(C)C[C@H](NC(=O)[C@H](CC(C)C)NC(=O)[C@H](Cc1ccccc1)NC(=O)OCc1ccccc1)C(=O)N[C@@H](CCCNC(=N)N)CS(=O)(=O)F | 0.4 | 75 | 6.7 | 45 | 6.7 | 50 | ≥ 50 | 90 | 17 |
